TDP2 inh = human TDP2 enzyme inhibitors, primary screen, biochemical, epi absorbance, recombinant enzyme | Tyrosyl-DNA phosphodiesterase 2 (Homo sapiens), O95551 | T5PNP hydrolysis, p-nitrophenol absorbance 415 nm | inhibition, % at 12.8 µM | actives 0.34% (n = 370,000) | AID 720702, 2013;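 active = inhibition above the mean of all tested compounds plus 3 SD, set per campaign, cut at about 25% in these data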
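System – recombinant human TDP2 · Quantity – TDP2 enzyme at 120 nM final · Doses – single concentration, 12.8 µM nominal, with 1% DMSO · Incubation – 2 h at 37 °C · Measured by – epi absorbance of p-nitrophenol freed from T5PNP by hydrolysis · Read-out – % inhibition relative to enzyme-containing and enzyme-free wells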
TCR CD3 inh = inhibitors of human TCR-CD3 interaction, primary screen, biochemical, fluorescence, TAMRA-labeled TCR probe. actives 0.37% (n = 360,000). AID 651800, 2012. inhibition, % at 9.4 µM. T-cell receptor (TCR); in the data active = inhibition above about 19%;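 also: recombinant mutant TCR 2C K166C tagged with TAMRA read by polarization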
PAD4 inh = human PAD4 inhibitors, primary screen, biochemical, fluorescence polarization, 1536-well format. recombinant PAD4, RCA probe fluorescence polarization. AID 485272, 2010. Protein-arginine deiminase type-4 (Homo sapiens), Q9UM07. actives 0.41% (n = 330,000). inhibition, % at 6.36 µM;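 active = percent inhibition above a cutoff equal to the mean of all tested compounds plus 3 SD, cut at about 15% in these data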
SIAE primary = human SIAE inhibitors, primary screen, biochemical, fluorescence polarization, FP-Rh probe, 1536-well HTS; actives 0.69% (n = 370,000); AID 1053197, 2014; inhibition, % at 9.66 µM; SIAE FP-Rh probe binding; Sialate O-acetylesterase (Homo sapiens), Q9HAT2;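 active = inhibition above a cutoff: mean of compounds within the control limits plus 3 SD of those, cut at about 17% in these data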
Target sequence (Q9HAT2 whole entry, looked up): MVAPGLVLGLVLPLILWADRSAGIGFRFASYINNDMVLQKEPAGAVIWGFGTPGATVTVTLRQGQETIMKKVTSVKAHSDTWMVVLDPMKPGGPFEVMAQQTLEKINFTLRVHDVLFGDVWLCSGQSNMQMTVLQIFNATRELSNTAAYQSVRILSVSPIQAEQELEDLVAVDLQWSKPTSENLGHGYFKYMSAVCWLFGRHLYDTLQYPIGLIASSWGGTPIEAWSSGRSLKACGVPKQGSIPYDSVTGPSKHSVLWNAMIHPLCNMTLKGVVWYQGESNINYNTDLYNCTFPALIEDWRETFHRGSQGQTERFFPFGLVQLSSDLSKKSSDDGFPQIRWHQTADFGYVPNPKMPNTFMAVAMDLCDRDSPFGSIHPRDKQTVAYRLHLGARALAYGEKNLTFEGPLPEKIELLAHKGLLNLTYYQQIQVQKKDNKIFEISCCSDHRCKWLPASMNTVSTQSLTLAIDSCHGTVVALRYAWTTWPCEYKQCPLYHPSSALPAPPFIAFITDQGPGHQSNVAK
Apaf1 inhib = inhibitors of human Apaf-1 apoptosome, primary screen, biochemical, DEVD-Rh110 fluorescence, uHTS; Apoptotic protease-activating factor 1 (Homo sapiens), O14727; reconstituted apoptosome caspase-3 activity; inhibition, % at 20 µM; actives 0.71% (n = 330,000); active = inhibition of at least 40% at 20 µM
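Assay system: Apoptosome proteins | Medium: pH 7.5 Hepes buffer with CHAPS, BSA, DTT | Also added: Cytochrome c and DEVD-Rh110 substrate | Times: 30 min plus 50 min, RT | Detection: Rhodamine 110 fluorescence at Ex 480/Em 540 nm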
GSTO1 counter = inhibitors of recombinant GSTO1, primary screen, counter-screen for RBBP9 inhibitor project, biochemical, fluorescence polarization; inhibition, % at 5.96 µM; actives 1.1% (n = 300,000); AID 1974, 2009; activity-based probe fluorescence polarization;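 active = inhibition above the campaign mean inhibition plus 3 SD, cut at about 35% in these data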
Each line names hits and unclear results; the compound was inactive in the other large screens; ! = not confirmed by another sample. Hits are enriched below; roughly 2.4% of the tested compounds scored in any of these assays.

CCOc1ccc(N)cc1OC	SIAE primary 24
CCC(C(=O)NC(C)(C)C)n1c(-c2cccc(NC(C)=O)c2)nc2ccccc21 (stereo not drawn)	none (no result: PAD4 inh, Apaf1 inhib, GSTO1 counter)
COc1cc(OC)cc(-c2nnc(Sc3ccc(C=O)cc3[N+](=O)[O-])o2)c1	PAD4 inh 26.5 (no result: TDP2 inh, TCR CD3 inh, SIAE primary)
COc1cccc(C2NC(CC(C)C)(C(=O)O)C3C(=O)N(Cc4ccccc4)C(=O)C23)c1O (stereo not drawn)	none
Cc1cc(C)c2sc(N(CCCN(C)C)C(=O)c3ccc(S(=O)(=O)N(C)Cc4ccccc4)cc3)nc2c1	none
O=C(COC(=O)Cc1ccc(Cl)cc1)Nc1ccccc1-c1ccccc1	GSTO1 counter 36
COc1cccc(CNC(=O)Cn2c(=O)n(CCC(=O)N3CCCCC3)c(=O)c3sccc32)c1	none
CCC(Sc1nc2ccccc2o1)C(=O)Nc1nnc(C)s1 (stereo not drawn)	GSTO1 counter 44
COc1ccc(CC(C)NCC(O)c2ccc(O)c(NC=O)c2)cc1 (stereo not drawn)	TCR CD3 inh 26.6! (no result: PAD4 inh, Apaf1 inhib, GSTO1 counter)
C#CCOCCOCCOCCNc1nc(N2CCN(C(=O)CCCCCCCCCCNC(=O)[C@H](CCCCN)n3cc(C[C@@H](C)CC)nn3)CC2)nc(N2CCN(C(=O)CCCCCCCCCCNC(=O)[C@H](CCCN=C(N)N)n3cc(C[C@@H](C)CC)nn3)CC2)n1	Apaf1 inhib 55 (no result: TDP2 inh, TCR CD3 inh, SIAE primary)
CCCCCCCC[n+]1cccc(C(=O)N(CC)CC)c1	none
C#CCOCCOCCOCCNc1nc(N2CCN(C(=O)CCCCCCCCCCNC(=O)[C@H](CO)n3cc(CCCCCN)nn3)CC2)nc(N2CCN(C(=O)CCCCCCCCCCNC(=O)[C@H](CCCN=C(N)N)n3cc(C[C@@H](C)CC)nn3)CC2)n1	Apaf1 inhib 61 (no result: TDP2 inh, TCR CD3 inh, SIAE primary)
O=C1Cc2ccccc2C(=O)N1	TDP2 inh 73 (no result: PAD4 inh, Apaf1 inhib, GSTO1 counter)
Cc1nc2ccccc2c(=O)n1/N=C/c1ccc2ccccc2c1O	GSTO1 counter 66.8 (no result: TDP2 inh, TCR CD3 inh, SIAE primary)
COc1ccccc1NC(=O)Nc1nc(CC(=O)N2CCN(c3ccccc3OC)CC2)cs1	none
CC(CCc1ccccc1)NCC(O)c1ccc(O)c(C(N)=O)c1 (stereo not drawn)	none
O=C(OCn1ncc(Br)c(Br)c1=O)c1c(F)cccc1F	PAD4 inh 22 (no result: TDP2 inh, TCR CD3 inh, SIAE primary, Apaf1 inhib)
Fc1ccc(NC(=S)Nc2cccc3ccccc23)cc1F	Apaf1 inhib 81
O=C(/C=C1\C(=O)Nc2ccccc21)/C=C1\C(=O)Nc2ccccc21	SIAE primary 19 (no result: PAD4 inh, Apaf1 inhib, GSTO1 counter)
Cc1cc(C(=O)CCl)c(C)n1-c1cccc(S(=O)(=O)N2CCOCC2)c1	GSTO1 counter 94
CC(C)(C)c1ccc(COn2c(=O)c(-c3ccco3)[n+]([O-])c3ccccc32)cc1	GSTO1 counter 42.9
CC1CCN(C(=O)COC(=O)c2ccc([N+](=O)[O-])o2)CC1	none (no result: GSTO1 counter)
CC(C)CCNC(=O)CN(Cc1ccco1)C(=O)CCC(=O)Nc1nccs1	none
Cc1c(Cl)cn2c(=O)cc(CN3CCN(c4ccccc4)CC3)nc2c1Cl	none
CCCC(=O)N(Cc1cc2cc(C)ccc2[nH]c1=O)c1ccccc1OC	none
O=[N+]([O-])c1ccc(N/N=C/c2cccc(O)c2O)c(S(=O)(=O)N2CCOCC2)c1	GSTO1 counter 46.2
O=C(c1ccco1)[C@@H]1[C@@H]2C(=O)N(c3ccccc3)C(=O)[C@@H]2C2c3ccccc3C=CN21 (stereo partly drawn)	TDP2 inh 43, Apaf1 inhib 86, GSTO1 counter 37
N#CCc1ccc(Oc2ccc([N+](=O)[O-])cn2)cc1	none
Cc1ccc(S(=O)(=O)N/N=C/c2ccc(O)c(O)c2)cc1[N+](=O)[O-]	GSTO1 counter 50
O=c1oc2c3c4c(cc2s1)CCCN4CCC3	GSTO1 counter 50.6
C/C(=N\NC(=O)CSCc1ccccc1Cl)c1cc(O)ccc1O	GSTO1 counter 40.4
Cc1cc(CNC(=O)COc2ccc([N+](=O)[O-])cc2)c2ccccc2n1	none
NC(=O)N/N=C/c1cccc(OCc2ccc(F)cc2)c1	none
COc1cc(/C=N/Nc2ccc([N+](=O)[O-])cc2S(=O)(=O)N2CCOCC2)cc(OC)c1OC	none
Cn1c(N2CCN(c3ccccn3)CC2)nc2c1c(=O)n(Cc1ccc(Cl)cc1)c(=O)n2C	none
O=C(CCCc1c[nH]c2ccccc12)N1CCN(c2ccc(N3CCOCC3)nn2)CC1	SIAE primary 19
CCn1c(NCc2ccc3c(c2)OCO3)nc2ccccc21	none
CC(C)n1ncc2c(C(=O)Nc3ccc(S(N)(=O)=O)cc3)cc(C3CC3)nc21	Apaf1 inhib 75 (no result: GSTO1 counter)
CS(=O)(=O)Nc1ccc(C(=O)NCCc2ccccc2)cc1	SIAE primary 19.1
C#CCOCCOCCOCCNc1nc(N2CCN(C(=O)CCCCCCCCCCNC(=O)[C@H](CCCCN)n3cc(CCO)nn3)CC2)nc(N2CCN(C(=O)CCCCCCCCCCNC(=O)[C@H](CCCCN)n3cc(C[C@@H](C)CC)nn3)CC2)n1	Apaf1 inhib 68 (no result: TDP2 inh, TCR CD3 inh, SIAE primary)
Oc1ccc(C=NNc2nc3ccccc3s2)c(O)c1	none (no result: PAD4 inh, Apaf1 inhib, GSTO1 counter)
COC1=CC(=O)c2ccccc2C1=O	Apaf1 inhib 79 (no result: TDP2 inh, TCR CD3 inh, SIAE primary, GSTO1 counter)
Nc1c(O)cccc1C(=O)O	Apaf1 inhib 53, GSTO1 counter 76
Cc1cccc(C)c1NC(=O)CN(C)C(=O)c1ccccc1SCC(=O)N1CCCC1	Apaf1 inhib 42
C#CCOCCOCCOCCNc1nc(N2CCN(C(=O)CCCCCCCCCCNC(=O)[C@@H](CCSC)n3cc(CCO)nn3)CC2)nc(N2CCN(C(=O)CCCCCCCCCCNC(=O)[C@H](CCCN=C(N)N)n3cc(C[C@@H](C)CC)nn3)CC2)n1	Apaf1 inhib 62 (no result: TDP2 inh, TCR CD3 inh, SIAE primary)
c1ccc(-c2sc3ccccc3c2-c2ccc(OCCN3CCCC3)cc2)cc1	Apaf1 inhib 78 (no result: GSTO1 counter)
O=C1CCc2cc(S(=O)(=O)N3CCN(Cc4cccc5c4OCO5)CC3)ccc2N1	none (no result: TCR CD3 inh, PAD4 inh, Apaf1 inhib, GSTO1 counter)
COc1cccc(/C=C2/SC(=S)N(CC(=O)NNC(=O)c3ccccc3OC)C2=O)c1	none
COc1ccccc1Nc1nc(Cl)c(C=O)s1	GSTO1 counter 47
Cc1nnc(-c2ccccc2)c(=O)n1/N=C/c1c(O)ccc2ccccc12	GSTO1 counter 38.9
O=c1c(O)c(-c2ccc(O)cc2)oc2cc(O)cc(O)c12	SIAE primary 21
Oc1ccc(N=C/C=C/c2cccc(Br)c2)cc1-c1nc2ccccc2s1	GSTO1 counter 35.2 (no result: TDP2 inh, TCR CD3 inh, SIAE primary)
O=C(Nc1ccc2ccccc2c1)c1ccccc1[N+](=O)[O-]	none (no result: PAD4 inh, Apaf1 inhib, GSTO1 counter)
COc1ccc(OC)c(C2=NO[C@@](CC(=O)O)(C(=O)Nc3ccc4c(c3)OCCO4)C2)c1	none
CN1CCN(c2nc(NCc3ccco3)nc(N)c2[N+](=O)[O-])CC1	none
COC(=O)C(=Cc1ccc(-c2ccsc2C(=O)OC)o1)C(=O)OC	none
COc1cc(C(=O)Nc2scc(-c3ccccc3)c2C(=O)O)cc(OC)c1OC	none
O=C(Nc1ccc(Cl)cc1)Nc1nnc(Cc2ccc([N+](=O)[O-])cc2)s1	none
Cc1ccc(CCNC(=O)c2ccc(CS(=O)(=O)c3ccccc3C)o2)cc1	none
COc1cc(NC(=O)CN2C(=O)NC3(CCOc4ccccc43)C2=O)cc(OC)c1 (stereo not drawn)	Apaf1 inhib 58.5 (no result: GSTO1 counter)
COC(=O)c1ccc(C(=O)OC)c(NC(=S)N2CCN(C)CC2)c1	none
C#CCOCCOCCOCCNc1nc(N2CCN(C(=O)CCCCCCCCCCNC(=O)[C@@H](CCC(=O)O)n3cc(CCCCCN)nn3)CC2)nc(N2CCN(C(=O)CCCCCCCCCCNC(=O)[C@H](CO)n3cc(CCCSC)nn3)CC2)n1	none (no result: TDP2 inh, TCR CD3 inh, SIAE primary)
Cc1ccc(N2C(=O)[C@@H]3[C@H](C2=O)C2c4ccccc4C=CN2[C@@H]3C(=O)c2ccco2)c(C)c1 (stereo partly drawn)	TDP2 inh 26, Apaf1 inhib 87
Oc1ccc(N=Cc2ccc(O)c(O)c2)cc1	Apaf1 inhib 75, GSTO1 counter 88 (no result: TDP2 inh, TCR CD3 inh, SIAE primary)

Bioassay records deposited in PubChem BioAssay by several laboratories.
